SIRT5 block: sirtuin-5 (human) deacylase inhibition | Q9NXA8 | Purified SirT5, succinyl-peptide AMC, trypsin-coupled fluorescence | inhibition, % at 15 µM | 330,000 tested, 1.1% active | AID 652115; in the data active = inhibition above about 15%; inconclusive = no clear call, values can overlap the other calls
DENV2 CPE: inhibitors of DENV2 cytopathic effect; CPE inhibition, % at 9.99 µM; AID 651640; 350,000 tested, 1.7% active; DENV2-infected cells, cytopathic effect rescue, plate reader; in the data active = CPE inhibition above about 20%, passing the limit was not always enough; inconclusive = no clear call, values can overlap the other calls; tested in BHK-21 cells;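 also: 0% = median of neutral control wells and 100% = median of positive control wells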
E-sel inducer: E-selectin induction on HUVECs; HUVEC E-selectin immunofluorescence imaging; normalized: neutral wells 0, TNF-alpha wells 100; activation, % at 7.58 µM; 260,000 tested, 0.37% active; AID 686992;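 active = mean E-selectin-positive cell signal at least 10% of the positive control, reached in at least 60% of replicates, without over 20% cell loss; inconclusive = no rule given, readout overlaps actives, possibly toxicity-flagged; inactive = the rest, including those meeting only one limit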
Target sequence (P16581 whole entry, looked up): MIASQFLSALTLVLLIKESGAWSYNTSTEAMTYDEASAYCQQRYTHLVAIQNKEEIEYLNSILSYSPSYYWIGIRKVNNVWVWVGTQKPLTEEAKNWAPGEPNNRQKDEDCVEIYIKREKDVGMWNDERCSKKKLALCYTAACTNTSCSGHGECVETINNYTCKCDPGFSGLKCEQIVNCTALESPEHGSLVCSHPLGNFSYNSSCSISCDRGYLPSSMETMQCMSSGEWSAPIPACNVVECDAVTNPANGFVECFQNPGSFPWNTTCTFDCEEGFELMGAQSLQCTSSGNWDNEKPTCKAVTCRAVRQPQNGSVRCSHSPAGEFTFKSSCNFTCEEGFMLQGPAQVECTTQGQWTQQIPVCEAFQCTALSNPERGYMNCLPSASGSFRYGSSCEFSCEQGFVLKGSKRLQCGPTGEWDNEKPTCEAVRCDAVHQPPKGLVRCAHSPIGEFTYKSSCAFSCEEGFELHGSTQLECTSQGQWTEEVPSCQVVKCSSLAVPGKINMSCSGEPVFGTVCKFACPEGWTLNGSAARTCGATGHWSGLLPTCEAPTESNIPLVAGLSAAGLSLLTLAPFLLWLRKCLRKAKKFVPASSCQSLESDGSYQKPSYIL
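Read-out basis: % PE-positive cells; Test system: HUVEC primary endothelial cells; Technique: immunofluorescence imaging; Dosing: single-point compound dose.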
Starred values were filed as active, the others as inactive; ? = inconclusive; nt = not tested or not shown. Most compounds without a hit are left out; they make up all but 2.9% or so of the library.

SMILES	SIRT5 block	DENV2 CPE	E-sel inducer
Cc1ccc(S(=O)(=O)Nc2ccc3c(c2)C(=O)N([C@@H](C)CO)C[C@@H](C)[C@@H](CN(C)S(=O)(=O)c2cn(C)cn2)OCCCC[C@H](C)O3)cc1	-1.3	25.5*	-0.1
CSc1nc(N)nc2c1ncn2CC(=O)N[C@H](CO)Cc1c[nH]c2ccccc12	-2.7	7.7	-0.8
CCC(=O)N1C[C@H](C)[C@H](OC)CN(C)C(=O)c2cc(NC(=O)COC)ccc2OC[C@H]1C	nt	20.7*	0.2
CCC(C)(C)NC(=O)CN(C(=O)CNS(=O)(=O)c1ccc(F)cc1)c1ccc2c(c1)OCCO2	-1.2	3.7	nt
COc1ccc(NC2CCCN(C(=O)c3cccc(N4CCNC4=O)c3)C2)cc1 (configuration not stated)	-0.7	-4.0	nt
Cc1cccc(NC(=O)Nc2ccc3c(c2)C(=O)N(C)[C@@H]2CC[C@@H](CC(=O)O)O[C@H]2CO3)c1	1.7	71.9*	0.3
Cc1cc(C)cc(N(C(=O)c2nsc(Cl)c2Cl)C(C(=O)NC2CCCC2)c2ccc(O)cc2)c1 (configuration not stated)	-1.9	-2.9	nt
CC(=O)NCc1ccc(S(=O)(=O)N2CCN(c3ccccn3)CC2)cc1	-1.5	7.0	1.1
C[C@H](CO)N1C[C@H](C)[C@H](CN(C)CC2CC2)Oc2ccc(NC(=O)Nc3ccc4c(c3)OCO4)cc2CC1=O	-2.4	-0.9	-13.0
Cc1ccc(N(C(=O)c2csnn2)C(C(=O)NC2CCCCC2)c2ccco2)cc1 (configuration not stated)	79.1*	4.2	nt
C[C@@H]1CN([C@H](C)CO)C(=O)c2cccc(NS(=O)(=O)c3ccc(Cl)cc3)c2O[C@@H]1CN(C)S(=O)(=O)c1cccs1	3.2	76.3*	-3.0
O=C(N[C@H]1CC[C@H](CCNS(=O)(=O)c2ccccc2)O[C@@H]1CO)c1cccnc1	-1.6	-5.4	1.7
Cc1cccc(C)c1NC(=O)NC1(C(=O)N2CCCCC2)CCCCC1	-2.9	-3.2	0.3
COCCNC(=O)[C@@H]1CSC2c3ccc(OC)c(OC)c3C(=O)N21 (some centres not stated)	-0.8	7.1	nt
Cc1noc(C)c1S(=O)(=O)Nc1ccc2c(c1)C(=O)N([C@H](C)CO)C[C@H](C)[C@H](CN(C)C(=O)CCC(F)(F)F)OCCCC[C@@H](C)O2	3.7	71.9*	0.1
CC(C)Oc1cccc(C(=O)C2CCCN(Cc3ccc(Oc4ncccn4)cc3)C2)c1 (configuration not stated)	-0.8	1.4	nt
C[C@@H]1CCCCO[C@H](CN(C)S(=O)(=O)c2ccc(Cl)cc2)[C@H](C)CN([C@H](C)CO)C(=O)c2cc(NS(=O)(=O)c3ccc(Cl)cc3)ccc2O1	nt	-20.0	0.2
CCOC(=O)c1c(C)[nH]c(C)c1S(=O)(=O)NCC1CCN(Cc2ccc(C)cc2)CC1	-0.8	-12.6	nt
O=C(C[C@H]1CC[C@@H]2[C@H](COC[C@H](O)CN2C(=O)Cc2ccccc2)O1)NC1CCCC1	4.3	88.5*	0.1
O=C(Nc1nnc(C2=COCCO2)o1)c1cccc(Br)c1	-0.3	-2.0	-1.2
CCS(=O)(=O)Nc1cccc(C2=NN(C(C)=O)C(c3cccs3)C2)c1 (configuration not stated)	-0.6	0.0	nt
Cc1noc(C)c1NC(=O)Nc1cccc2c1O[C@H](CN(C)Cc1ccc(-c3ccccc3)cc1)[C@H](C)CN([C@H](C)CO)C2=O	1.4	?	-0.3
OC[C@H]1[C@@H](c2ccc(-c3ccccc3)cc2)[C@@H]2CN(CCC(F)(F)F)CCCCN12	-1.2	-5.8	-0.6
CCc1ccccc1NC(=O)[C@@H]1CCC(=O)N1C1OC(=O)c2ccccc21 (some centres not stated)	nt	-6.3	nt
COc1ccccc1-c1cn(CC[C@H]2CC[C@H](NC(=O)C3CCC3)[C@@H](CO)O2)nn1	0.2	6.9	0.9
SMILES	SIRT5 block	DENV2 CPE	E-sel inducer
CCN(CC)CCCNC(=S)N1CCN(c2nc(-c3ccc(F)cc3)cs2)CC1	-6.3	-0.9	0.2
C[C@@H]1CN([C@H](C)CO)C(=O)c2cc(NS(=O)(=O)c3cccs3)ccc2O[C@@H]1CN(C)Cc1ccc(Cl)c(Cl)c1	3.9	3.3	-0.3
N#Cc1ccsc1NC(=O)CSc1nnnn1-c1ccc(O)cc1	nt	9.5	5.6
Cc1ccc(S(=O)(=O)Nc2cccc3c2O[C@H](CN(C)S(=O)(=O)c2cccs2)[C@@H](C)CN([C@@H](C)CO)C3=O)cc1	3.7	63.3*	0.4
C[C@H]1CN([C@@H](C)CO)C(=O)Cc2cc(NC(=O)Nc3cccc4ccccc34)ccc2O[C@H]1CN(C)Cc1ccc(C(=O)Nc2ccccc2N)cc1	-0.5	6.4	9.1
CC(=O)c1c(C)[nH]c(C(=O)OCC(=O)N(C)c2c(N)n(Cc3ccccc3)c(=O)[nH]c2=O)c1C	-0.9	142.6*	nt
O=C1CN(S(=O)(=O)c2cccc(F)c2)C[C@@H]2[C@H](c3ccc(-c4ccccc4)cc3)[C@H](CO)N12	2.6	-4.6	-0.1
CN1CCN(C(=O)C[C@H]2CC[C@@H]3[C@H](COC[C@@H](O)CN3S(=O)(=O)c3cccc(Cl)c3)O2)CC1	5.1	22.7*	0.0
C[C@@H]1CN([C@H](C)CO)C(=O)c2cc(NC(=O)CCCCCC(=O)Nc3ccccc3N)ccc2O[C@H]1CN(C)C(=O)Nc1ccc2c(c1)OCO2	1.7	-15.7	27.9*
CCCCn1c(N)c(N(CC(C)C)C(=O)C2CC(=O)N(c3ccccc3C(C)CC)C2)c(=O)[nH]c1=O (configuration not stated)	-4.7	-6.9	nt
C[C@H]1CN([C@@H](C)CO)C(=O)c2cc(NC(=O)Nc3ccccc3)ccc2O[C@H]1CN(C)S(=O)(=O)c1ccccc1	-1.5	-2.5	-0.4
CC(c1ccon1)N(C)C(=O)c1cccc(OC2CCN(S(C)(=O)=O)CC2)c1 (configuration not stated)	15.2*	-11.4	nt
COc1ccc(S(=O)(=O)Nc2ccc3c(c2)CC(=O)N([C@@H](C)CO)C[C@@H](C)[C@H](CN(C)C(=O)NC(C)C)O3)cc1	0.7	35.4*	-2.7
CC(C)C(NS(=O)(=O)c1ccc2c(c1)Cc1cc(S(=O)(=O)NC(C(=O)O)C(C)C)ccc1-2)C(=O)O (configuration not stated)	25.2*	-0.9	nt
O=C(CNC(=O)c1cccs1)NCC(=O)OCc1ccccc1Br	-1.7	7.4	1.5
Cc1cccc(NC(=O)C2CC(=O)n3ncnc3N2)c1 (configuration not stated)	78.7*	19.2	-0.2
